Measured values as given in ChEMBL document CHEMBL1687889, “Antitumor agents. 284. New desmosdumotin B analogues with bicyclic B-ring as cytotoxic and antitubulin agents” (J Med Chem, 2011).
Activity calls are given as the source filed them. The rule behind the calls is not given here.

Assays:
KB = assay: Antiproliferative activity against human KB cells after 3 days by sulforhodamine B assay; type: functional; conditions: 72 h
Summary of the method: (§1)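 Cells grown in RPMI-1640 with 25 mM HEPES, 0.25% sodium bicarbonate, 10% FBS and 100 μg/mL kanamycin. Exposed to compound for 3 days, with at most 0.5% v/v DMSO. Attached cells fixed in cold 50% TCA, stained with 0.4% sulforhodamine B, and the bound dye solubilized. A562 read. GI50 is the concentration giving a 50% absorbance drop versus untreated cells.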

[1] = Antiproliferative activity against human KBVIN cells after 3 days by sulforhodamine B assay; type: functional; conditions: 72 h; summary of the method: as §1
PC-3 = assay: Antiproliferative activity against human PC3 cells after 3 days by sulforhodamine B assay; type: functional; conditions: PC-3, 72 h
HepG2 [2] = assay: Antiproliferative activity against human HepG2 cells after 3 days by sulforhodamine B assay; type: functional; conditions: HepG2, 72 h
Summary of the method: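 Sulforhodamine B assay over 3 days in culture, with at most 0.5% v/v DMSO. Attached cells fixed in cold 50% TCA, stained with 0.4% SRB, and the dye solubilized. Absorbance read at 562 nm. GI50 is the concentration causing a 50% fall in absorbance relative to untreated cells.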

A549 = assay: Antiproliferative activity against human A549 cells after 3 days by sulforhodamine B assay; type: functional; conditions: A549, 72 h; summary of the method: as §1
HCT-8 [3] = assay: Antiproliferative activity against human HCT8 cells after 3 days by sulforhodamine B assay; type: functional; conditions: HCT-8, 72 h; summary of the method: as §1
MCF7 [4] = assay: Antiproliferative activity against human MCF7 cells after 3 days by sulforhodamine B assay; type: functional; conditions: MCF7, 72 h
[5] = Displacement of [3H]colchicine from tubulin at 5 uM for 10 mins
Summary of the method: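 1.0 μM tubulin incubated with 5.0 μM [3H]colchicine and 5.0 μM inhibitor for 10 min at 37 °C, when control samples reach about 40–60% of maximal colchicine binding. Result given as percent inhibition of colchicine binding.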

[6] = Inhibition of tubulin assembly after 20 mins by turbidimetric assay; conditions: read-out: IC50
Summary of the method: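 Turbidimetry at 350 nm. 10 μM (1.0 mg/mL) tubulin preincubated with compound for 15 min at 30 °C without GTP, then chilled, and 0.4 mM GTP added. Turbidity followed for 20 min at 30 °C after a temperature jump from 0 °C. IC50 is the concentration halving the turbidity increase relative to control.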

DU-145 = assay: Antiproliferative activity against human DU145 cells after 3 days by sulforhodamine B assay; type: functional; conditions: DU-145, 72 h
HCT-8 [7] = assay: Antiproliferative activity against human HCT8 cells at 20 ug/ml after 3 days by sulforhodamine B assay; type: functional, cell-based
MCF7 [8] = assay: Antiproliferative activity against human MCF7 cells at 20 ug/ml after 3 days by sulforhodamine B assay; type: functional, cell-based
HepG2 [9] = assay: Antiproliferative activity against human HepG2 cells at 20 ug/ml after 3 days by sulforhodamine B assay; type: functional, cell-based

SMILES	GI50 (KB) [µM]	GI50 [1] [µM]	GI50 (PC-3) [µM]	GI50 (HepG2 [2]) [µM]	GI50 (A549) [µM]	GI50 (HCT-8 [3]) [µM]	GI50 (MCF7 [4]) [µM]	inhibition [5] [%]	IC50 [6] [µM]	GI50 (DU-145) [µM]	Activity (HCT-8 [7])	Activity (MCF7 [8])	Activity (HepG2 [9])
CCC1=C(O)c2c(oc(-c3ccc4c(c3)OCO4)cc2=O)C(CC)(CC)C1=O	18.3	17	5.24	11.8	26.2	13.1	11.3						
CCC1=C(O)c2c(oc(-c3cn(C)c4ccccc34)cc2=O)C(CC)(CC)C1=O	18.7	2.81	20.5	21.7	5.63	15.9	17.4						
CCC1=C(O)c2c(oc(-c3ccc(OC)c4ccccc34)cc2=O)C(CC)(CC)C1=O	1.67	1.56	2.39	1.48	1.48	3.35	3.59	31	2.7				
CCC1=C(O)c2c(oc(-c3csc4ccc(C)cc34)cc2=O)C(CC)(CC)C1=O	53.9	> 98	> 98	> 98	> 98	93.1				> 98			
CCC1=C(O)c2c(oc(-c3cc4ccccc4s3)cc2=O)C(CC)(CC)C1=O	11.2	9.9	3.81	15.7	14	19	15.2						
CC1=C(O)c2c(oc(-c3csc4ccccc34)cc2=O)C(C)(C)C1=O	0.11	0.09	0.91	0.57	0.23	1.08		69	2.4				
CCC1=C(O)c2c(oc(-c3ccc4cc(OC)ccc4c3)cc2=O)C(CC)(CC)C1=O	10.8	9.57	4.78	13.4	16.8	12	8.37						
CCC1=C(O)c2c(oc(-c3cnc4ccccc4c3)cc2=O)C(CC)(CC)C1=O	15.4	14.9	12.8	14.9	12.8	12.8	19.3						
CCC1=C(O)c2c(oc(-c3ccc(-c4ccccc4)cc3)cc2=O)C(CC)(CC)C1=O	18.1	12.1	8.45	19.3	18.1		15.7				inactive		
CCC1=C(O)c2c(oc(-c3ccc4c(c3)OCCO4)cc2=O)C(CC)(CC)C1=O	1.26	1.14	1.52	1.52	1.52	2.27	1.89	33	6.5				
CCC1=C(O)c2c(oc(-c3cc4ccccc4c4ccccc34)cc2=O)C(CC)(CC)C1=O [6,8,8-TRIETHYL-2-(PHENANTHREN-9-YL) DESMOSDUMOTIN B]	11.4	9.82	13.7		18.3	12.8	9.13						
CCC1=C(O)c2c(oc(-c3c(C)ccc4ccccc34)cc2=O)C(CC)(CC)C1=O	19.9	19.9	12.4	16.7	17.4	17.4	13.7						
CC1=C(O)c2c(oc(-c3cccc4ccccc34)cc2=O)C(C)(C)C1=O [2-(NAPHTHALEN-1-YL)DESMOSDUMOTIN B]	0.29	0.58	1.45		1.73	1.16	1.73						
CC[C@]1(O)C[C@H]2CN(CCc3c([nH]c4ccccc34)[C@@](C(=O)OC)(c3cc4c(cc3OC)N(C=O)[C@H]3[C@@](O)(C(=O)OC)[C@H](OC(C)=O)[C@]5(CC)C=CCN6CC[C@]43[C@@H]65)C2)C1 [VINCRISTINE]	0.004	9.09			0.007	0.036							
CCC1=C(O)c2c(oc(-c3ccc(C)c4ccccc34)cc2=O)C(CC)(CC)C1=O	0.47	0.27	2.49	1.24	0.5	0.62	0.75	50	2.7				
CCC1=C(O)c2c(oc(-c3cccc4ccccc34)cc2=O)C(CC)(CC)C1=O [2-(NAPHTHALEN-1-YL)-6,8,8-TRIETHYL DESMOSDUMOTIN B]	1.55	0.77	1.03	2.06	1.55	1.03	1.55	43	2.3				
CCC1=C(O)c2c(oc(-c3cccc4ccccc34)cc2=S)C(CC)(CC)C1=S	7.38	5.95	24.1	24.1	5.95	13.3	14.1						
CCC1=C(O)c2c(oc(-c3ccc4c5c(cccc35)CC4)cc2=O)C(CC)(CC)C1=O	2.17	1.93	6.04	4.59	6.04	2.42	3.62						
CCC1=C(OC)C(CC)(CC)c2oc(-c3cccc4ccccc34)c(Br)c(=O)c2C1=O	9.13	9.96	10.8	14.5	4.77	7.68	11						
CCC1=C(O)c2c(oc(-c3cccc4ccccc34)cc2=O)C(CC)(CC)C1=S	1.41	2.7	16.6	8.42	1.86	8.17	3.22						
CCC1=C(OC)C(CC)(CC)c2oc(-c3cccc4ccccc34)cc(=O)c2C1=O	11.2	9.7	14.7	20.7	16.7	11.7	20.9						
CC1=C(O)c2c(oc(-c3ccc(C)c4ccccc34)cc2=O)C(C)(C)C1=O	0.61	0.72	13.3	1.33	1.25	2.56		37	2.5				
CC1=C(O)c2c(oc(-c3ccc4c(c3)OCCO4)cc2=O)C(C)(C)C1=O	0.76	0.65	1.5	23.7		1.3		36	3.7				
CCC1=C(O)C2=C(OC(c3cccc4ccccc34)CC2=O)C(CC)(CC)C1=O (stereo unspecified)	5.93	3.87	12.6	9.02	7.99	9.28							
CCC1=C(O)c2c(oc(-c3cc4ccccc4o3)cc2=O)C(CC)(CC)C1=O	14.8	14.6	5.82	15.1	17.2	5.82						inactive	
CCC1=C(O)c2c(oc(-c3coc4ccccc34)cc2=O)C(CC)(CC)C1=O	4.5	2.09	28	17.7	9.79	15.6							
CCCC1=C(O)c2c(oc(-c3cccc4ccccc34)cc2=O)C(CCC)(CCC)C1=O	18.6		17.4		23.3	23.3						inactive	inactive
